Experiment [1] in a line: Inhibition of CT-L activity of rabbit muscle 20S proteasome. The format is tissue-based, Oryctolagus cuniculus, Muscle tissue. In short, it runs like this: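 Serially diluted compound added in duplicate and preincubated 5 min at 37 °C. Reaction started with Suc-LLVY-AMC at 20 µM final, fluorescence read at ex 390/em 460 nm. IC50 from sigmoidal variable-slope fit, mean ± SD of at least three independent experiments.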

Another experiment has as its system RPMI-8226. As to the kind of experiment: Cytotoxicity against human RPMI 8226 cells. The format is cell-based. In short, it runs like this: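 Seeded at 2 × 10^4 cells/well, then serially diluted compound added in triplicate for 48 h. Growth read by resazurin reduction (fluorescence). IC50 = concentration giving 50% of maximal observed growth inhibition, from sigmoidal dose-response fit.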

Consider five compounds from ChEMBL document CHEMBL1141369, “Salinosporamides D-J from the marine actinomycete Salinispora tropica, bromosalinosporamide, and thioester derivatives are potent inhibitors of the 20S proteasome” (J Nat Prod, 2007).

As a reminder, the IC50 is the point on the concentration scale where inhibition reaches its midpoint. A higher IC50 goes with lower potency.

On to `C[C@@]12OC(=O)[C@]1(CC1C=CCCC1)NC(=O)[C@@H]2CCCl` (stereo not given in full) [SALINOSPORAMIDE J], for which the IC50 in experiment [1] was determined as 52 nM; in the experiment on RPMI-8226, 250 nM.
For `CC[C@H]1C(=O)N[C@](C(=O)SCCC(=O)OC)([C@@H](O)[C@@H]2C=CCCC2)[C@@]1(C)O`, in that order: 50 nM and 8000 nM.
For `COC(=O)[C@@H](CSC(=O)[C@]1([C@@H](O)[C@@H]2C=CCCC2)NC(=O)[C@H](CCCl)[C@]1(C)O)NC(C)=O`, in that order: 4 nM and 9.7 nM.
Consider `COC(=O)CCSC(=O)[C@]1([C@@H](O)[C@@H]2C=CCCC2)NC(=O)[C@H](CCCl)[C@]1(C)O`, for which the IC50 was 9.3 nM in experiment [1] and 11 nM in the experiment with RPMI-8226.
In the case of `COC(=O)CCSC(=O)[C@]1([C@@H](O)[C@@H]2C=CCCC2)NC(=O)[C@@H]2CCO[C@@]21C`, the half-inhibitory concentration (IC50) in experiment [1] is 230 nM; with RPMI-8226, 7500 nM.
